Assay results published in ChEMBL document CHEMBL4400542, “Epidermal Growth Factor Receptor-Targeted Multifunctional Photosensitizers for Bladder Cancer Imaging and Photodynamic Therapy” (J Med Chem, 2019).
Activity calls are given as the source filed them. No cut-off for these calls is given here.

Key:
[1] = target: Epidermal growth factor receptor (Homo sapiens) (UniProt P00533); experiment: Inhibition of EGFR autophosphorylation at Ty1068 in human UM-UC-3 cells at 1 uM followed by PDT and measured after 24 hrs by Western blot analysis; type: cell-based
Chain of Epidermal growth factor receptor (Homo sapiens) (P00533 whole entry): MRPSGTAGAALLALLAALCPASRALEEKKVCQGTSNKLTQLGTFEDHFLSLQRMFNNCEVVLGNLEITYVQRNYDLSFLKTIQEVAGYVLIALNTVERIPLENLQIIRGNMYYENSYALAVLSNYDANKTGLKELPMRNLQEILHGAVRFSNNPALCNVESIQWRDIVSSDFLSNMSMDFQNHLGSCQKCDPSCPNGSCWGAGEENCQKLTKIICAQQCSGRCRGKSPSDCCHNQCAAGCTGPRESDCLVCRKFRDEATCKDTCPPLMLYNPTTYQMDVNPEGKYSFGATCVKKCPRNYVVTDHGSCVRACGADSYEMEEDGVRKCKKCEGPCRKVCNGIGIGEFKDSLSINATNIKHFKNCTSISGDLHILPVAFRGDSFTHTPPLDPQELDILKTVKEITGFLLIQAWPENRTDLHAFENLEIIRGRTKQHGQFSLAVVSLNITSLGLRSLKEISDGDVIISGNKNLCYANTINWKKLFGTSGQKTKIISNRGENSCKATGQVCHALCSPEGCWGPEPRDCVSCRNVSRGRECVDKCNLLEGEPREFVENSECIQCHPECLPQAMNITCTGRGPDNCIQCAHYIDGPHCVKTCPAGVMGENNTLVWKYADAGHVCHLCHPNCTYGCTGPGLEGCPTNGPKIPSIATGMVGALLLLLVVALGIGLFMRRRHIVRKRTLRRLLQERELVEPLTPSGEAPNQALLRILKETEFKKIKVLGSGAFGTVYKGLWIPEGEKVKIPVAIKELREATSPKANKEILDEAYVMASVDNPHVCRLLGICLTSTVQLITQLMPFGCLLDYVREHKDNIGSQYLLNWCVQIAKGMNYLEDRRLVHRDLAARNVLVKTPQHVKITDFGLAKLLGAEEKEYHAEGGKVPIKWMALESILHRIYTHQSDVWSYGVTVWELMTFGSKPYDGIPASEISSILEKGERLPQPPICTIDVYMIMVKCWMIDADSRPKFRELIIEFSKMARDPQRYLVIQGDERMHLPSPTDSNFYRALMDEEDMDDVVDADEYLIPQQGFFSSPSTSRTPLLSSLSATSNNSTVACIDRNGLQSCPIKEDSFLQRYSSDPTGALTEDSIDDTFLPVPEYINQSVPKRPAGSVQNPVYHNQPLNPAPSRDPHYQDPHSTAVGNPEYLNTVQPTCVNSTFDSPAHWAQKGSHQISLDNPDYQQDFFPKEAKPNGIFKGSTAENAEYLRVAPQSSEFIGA

[2] = system: UMUC3; experiment: Induction of apoptosis in human UM-UC-3 cells assessed as increase in apoptotic cells at 1 uM in absence of light by Annexin V/propidium iodide-staining based flow cytometry; type: cell-based; conditions: umuc3, 1 µM
[3] = Drug uptake in human UM-UC-3 cells assessed as increase in gray value intensity at 1 uM pretreated for 24 hrs followed by compound washout and measured after 4 hrs by Hoechst 33342 staining based fluorescence microscopy; type: ADME, cell-based; conditions: umuc3, 4 h
Summary of the method: (§1)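 Cells pre-incubated 24 h with free erlotinib before PS addition. Legend describes PS at 1 uM or erlotinib at 3 uM for 4 h, then three warm PBS washes. Imaged by fluorescence microscopy; grey value per field normalized to cell count, triplicate wells, each imaged in triplicate.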

[4] = Drug accumulation in mitochondria of human UM-UC-3 cells at 500 nM formulated with 1% tween 80 solution after 24 hrs by mitotracker red based fluorimetry; type: ADME; conditions: umuc3, 24 h, 0.5 µM
[5] = Drug accumulation in human T24 cells at 500 nM formulated with 2% pluronic F-127 solution after 24 hrs by CARY-fluorimetry; type: ADME, cell-based; conditions: t-24, 24 h, 0.5 µM
[6] = system: UMUC3; experiment: Photo-activated cytotoxicity against human UM-UC-3 cells assessed as reduction in cell viability preincubated for 24 hrs followed by 1 J/cm2 light irradiation and measured after 48 hrs formulated with 1% tween 80 solution by MTT assay; type: functional, cell-based; conditions: UMUC3, light or radiation study
Summary of the method: (§2)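 Cells plated at 10k per well, allowed 24 h to adhere, then PS added in two-fold dilutions from 1 µM top for 24 h. Irradiated at 665 nm, 1.0 J/cm2 at 3.2 mW/cm2. Viability by MTT 48 h after PDT: about 2 h incubation, formazan dissolved in DMSO, absorbance at 570 nm.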

[7] = Drug accumulation in human UM-UC-3 cells at 500 nM formulated with 2% pluronic F-127 solution after 24 hrs by CARY-fluorimetry; type: ADME, cell-based; conditions: umuc3, 24 h, 0.5 µM
[8] = system: UMUC3; experiment: Photo-activated cytotoxicity against human UM-UC-3 cells assessed as reduction in cell viability preincubated for 24 hrs followed by 1 J/cm2 light irradiation and measured after 48 hrs formulated with 2% pluronic F-127 solution by MTT assay; type: functional, cell-based; conditions: UMUC3, light or radiation study; summary of the method: as §2
[9] = Drug accumulation in lysosomes of human UM-UC-3 cells at 500 nM formulated with 2% pluronic F-127 solution after 24 hrs by lysosphere green based fluorimetry; type: ADME, subcellular, Lysosome; conditions: umuc3, 24 h, 0.5 µM
[10] = Drug uptake in human UM-UC-3 cells assessed as increase in gray value intensity at 500 nM after 48 hrs in presence of gleevec by Hoechst 33342 staining based fluorescence microscopy; type: ADME, cell-based; conditions: umuc3, 24 h, 0.5 µM, in the assay text read “after 24 hrs” for “after 48 hrs”
Summary of the method: (§3)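 Cells plated at 100k per well, grown to 80% confluency, refreshed, then incubated 24 h with PS at 500 nM with or without Gleevec 5 µM. Washed twice with PBS, Hoechst 33342 added, imaged by fluorescence microscopy; grey value normalized to cell number, triplicate groups and images.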

[11] = system: T-24; experiment: Photo-activated cytotoxicity against human T24 cells assessed as reduction in cell viability preincubated for 24 hrs followed by 1 J/cm2 light irradiation and measured after 48 hrs formulated with 1% tween 80 solution by MTT assay; type: functional, cell-based; conditions: T-24, light or radiation study; summary of the method: as §2
[12] = Drug accumulation in mitochondria of human T24 cells at 500 nM formulated with 1% tween 80 solution after 24 hrs by mitotracker red based fluorimetry; type: ADME; conditions: t-24, 24 h, 0.5 µM
[13] = system: UMUC3; experiment: Induction of oxidative stress in human UM-UC-3 cells assessed as increase in ROS production at 1 uM in presence of 1 J/cm2 light irradiation and measured at 20 min post light exposure by DCFDA-fluorescence based assay relative to control; type: functional
Summary of the method: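 UMUC3 cells at 10k per well; after 24 h, PS added at 1 µM for 24 h (Tween80 formulation). DCFDA 1 µM for 20 min, fluorescence read (ex 492, em 517). Then 665 nm light, 1 J total at 3.2 mW/cm2, and read again. No-DCFDA background subtracted; 0.05% H2O2 control wells.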

[14] = Drug accumulation in mitochondria of human UM-UC-3 cells at 500 nM formulated with 2% pluronic F-127 solution after 24 hrs by mitotracker red based fluorimetry; type: ADME; conditions: umuc3, 24 h, 0.5 µM
[15] = Drug accumulation in lysosomes of human T24 cells at 500 nM formulated with 1% tween 80 solution after 24 hrs by lysosphere green based fluorimetry; type: ADME, subcellular, Lysosome; conditions: t-24, 24 h, 0.5 µM
[16] = Drug accumulation in lysosomes of human UM-UC-3 cells at 500 nM formulated with 1% tween 80 solution after 24 hrs by lysosphere green based fluorimetry; type: ADME, subcellular, Lysosome; conditions: umuc3, 24 h, 0.5 µM
[17] = Drug uptake in human T24 cells assessed as increase in gray value intensity at 1 uM pretreated for 24 hrs followed by compound washout and measured after 4 hrs by Hoechst 33342 staining based fluorescence microscopy; type: ADME, cell-based; conditions: t-24, 4 h; summary of the method: as §1
[18] = target: Epidermal growth factor receptor (Homo sapiens) (UniProt P00533); experiment: Inhibition of EGFR autophosphorylation at Ty1068 in human UM-UC-3 cells at 100 nM followed by PDT and measured after 24 hrs by Western blot analysis; type: cell-based
[19] = Induction of singlet oxygen generation in deaerated toluene at 670 nm assessed as rate of singlet decay by femtosecond transient absorption spectroscopy; type: functional
[20] = Stability at -20 degC for 2 months; type: physicochemical; conditions: 1461 h
Summary of the method: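 Formulated PS stored at -4 °C or -20 °C for two months; checked for precipitation and pH change.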

[21] = Drug accumulation in human UM-UC-3 cells at 500 nM formulated with 1% tween 80 solution after 24 hrs by CARY-fluorimetry; type: ADME, cell-based; conditions: umuc3, 24 h, 0.5 µM
[22] = system: T-24; experiment: Induction of apoptosis in human T24 cells assessed as increase in apoptotic cells at 1 uM in absence of light by Annexin V/propidium iodide-staining based flow cytometry; type: cell-based; conditions: t-24, 1 µM
[23] = Induction of singlet oxygen generation in deaerated toluene at 670 nm assessed as singlet decay life time by femtosecond transient absorption spectroscopy; type: functional
[24] = Drug accumulation in human T24 cells at 500 nM formulated with 1% tween 80 solution after 24 hrs by CARY-fluorimetry; type: ADME, cell-based; conditions: t-24, 24 h, 0.5 µM
[25] = Drug accumulation in lysosomes of human T24 cells at 500 nM formulated with 2% pluronic F-127 solution after 24 hrs by lysosphere green based fluorimetry; type: ADME, subcellular, Lysosome; conditions: t-24, 24 h, 0.5 µM
[26] = Stability at -4 degC for 2 months; type: physicochemical; conditions: 1461 h
Summary of the method: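 Photosensitizer formulations in Tween80 or Pluronic F-127 were stored at -4 °C, alongside a -20 °C set, for two months. Stability was judged by visible precipitation and change in pH.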

[27] = Drug uptake in human UM-UC-3 cells assessed as increase in gray value intensity at 500 nM after 48 hrs in absence of gleevec by Hoechst 33342 staining based fluorescence microscopy; type: ADME, cell-based; conditions: umuc3, 24 h, 0.5 µM, in the assay text read “24 hrs” for “48 hrs”; summary of the method: as §3
[28] = target: Epidermal growth factor receptor (Homo sapiens) (UniProt P00533); experiment: Inhibition of EGFR autophosphorylation at Ty1068 in human T24 cells at 1 uM followed by PDT and measured after 24 hrs by Western blot analysis; type: cell-based
[29] = Drug accumulation in mitochondria of human T24 cells at 500 nM formulated with 2% pluronic F-127 solution after 24 hrs by mitotracker red based fluorimetry; type: ADME; conditions: t-24, 24 h, 0.5 µM

SMILES | inhibition [1] | Activity [2] | Drug uptake [3] | Drug uptake [4] | Drug uptake [5] | IC50 [6] | Drug uptake [7] | IC50 [8] | Drug uptake [9] | Drug uptake [10] | IC50 [11] | Drug uptake [12] | fold change (FC) [13] | Drug uptake [14] | Drug uptake [15] | Drug uptake [16] | Drug uptake [17] | inhibition [18] | K [19] | Stability [20] | also measured
CCC1=C(C)c2cc3[nH]c(cc4nc(c5c6[nH]c(cc1n2)c(C)c6C(=O)C5)[C@@H](CCC(=O)OC)[C@@H]4C)c(C)c3C(C)OCc1cccc(I)c1 (stereo partly drawn) | inactive | Non-Toxic | Active | Active | Active | 95.2 nM | Active | 200 nM | Active | Active | 73.7 nM | Active | 2.5 | Active | Active | Active | Active | Active | 1 ×10⁹ /s | Stable | Drug uptake [21]: Active; Activity [22]: Non-Toxic; Time [23]: 1 nanoseconds; Drug uptake [24]: Active; Drug uptake [25]: Active; Stability [26]: Stable; Drug uptake [27]: Active; inhibition [28]: inactive; Drug uptake [29]: Active
CCC1=C(C)c2cc3[nH]c(cc4nc(c5c6[nH]c(cc1n2)c(C)c6C(=O)C5)[C@@H](CCC(=O)NCc1cccc(I)c1)[C@@H]4C)c(C)c3C(C)OCc1cccc(C#Cc2cccc(Nc3ncnc4cc(OCCOC)c(OCCOC)cc34)c2)c1 (stereo partly drawn) | Active | Non-Toxic | Not Active | Active | Active | 608 nM | Active | 326 nM | Active | Not Active | 1030 nM | Active | 0.9 | Active | Active | Active | Active | Active | 1.2 ×10¹⁰ /s | Stable | Drug uptake [21]: Active; Activity [22]: Non-Toxic; Time [23]: 83 pS; Drug uptake [24]: Active; Drug uptake [25]: Active; Stability [26]: Stable; Drug uptake [27]: Not Active; inhibition [28]: Active; Drug uptake [29]: Active
